Consider 74 sequences from the array DNA melting data of Ke et al. (doi:10.1101/2024.01.08.574731).

Series [1] is described as follows: folding enthalpy; higher = less favourable; fluorescence melt of hairpins on a sequencing array, two-state fit. To be noted: sodium 0.088 M. In short, it runs like this: (§1)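 Cy3 fluorescence of library hairpins on a sequenced MiSeq flow cell, with annealed Cy3 and quencher oligos, was imaged in 50 mM Na-HEPES pH 8.0, 25 mM NaCl in 2.5 °C steps up to 60 °C. Signals were normalised to pre-quench Cy3 and to control variants. Melting temperature and folding enthalpy came from bootstrapped two-state fits, inverse-variance combined over four replicates. Fitted temperatures were raised by 9.35 °C to match UV melts.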

A short description of series [2]: melting temperature; fluorescence melt of hairpins on a sequencing array, two-state fit, raised by 9.35 °C to match UV melts. To be noted: sodium 0.088 M. The procedure, abridged: as §1

Turning to GATCTTACAGAAGATC ((((((....)))))), the folding enthalpy in series [1] was -31.8 kcal/mol. Besides, the Tm in series [2] was 38.4 °C.
The corresponding values for GCATTCGAAAGAAGTTGC ((((((....)))..))) are -7.36 kcal/mol and 26 °C.
The corresponding values for CGTCAGCGGAAACGCACG (((..(((....)))))) are -15.4 kcal/mol and 40.6 °C.
The corresponding values for GCGGAGCGAAAGCTCGC (((.(((....)))))) are -17.6 kcal/mol and 67.4 °C.
Turning to GGCCTTCCGAAAGGAGCC (((..(((....)))))), the folding enthalpy in series [1] was -19.1 kcal/mol. For the same sequence, the Tm in series [2] came to 38.9 °C.
The corresponding values for GAAATAGCGAAAGCTTTC (((..(((....)))))) are -11.8 kcal/mol and 28.6 °C.
The corresponding values for GGAGCTGAAAAGCTCC ((((((....)))))) are -37.5 kcal/mol and 68.9 °C.
For the sequence GACACTGGAAACAGTATC ((.((((....)))).)), the folding enthalpy in series [1] is -17.6 kcal/mol. In addition, in series [2], the Tm came out at 30.4 °C.
In the case of GAAAACGAAAGTTCTTTC ((((((....)))..))), in series [1], the folding enthalpy was -15.9 kcal/mol. Besides, in series [2], the Tm worked out at 28.9 °C.
The corresponding values for GCTCAGCGAAAGCTCTGC ((..(((....)))..)) are -13.4 kcal/mol and 28.8 °C.
With GCTACAACGAAAGTTAGC (((..(((....)))))), the folding enthalpy in series [1] is -18.6 kcal/mol. In addition, the Tm in series [2] stood at 33.4 °C.
The corresponding values for CCACTGAAAAGTGG (((((....))))) are -25.3 kcal/mol and 54.5 °C.
The corresponding values for GCTCAGGAAACTGAGC ((((((....)))))) are -42.4 kcal/mol and 64.7 °C.
As for GCATGGCCGAAAGGCTGC (((..(((....)))))), in series [1], the folding enthalpy was -13.2 kcal/mol. The Tm in series [2] was 53.3 °C.
The corresponding values for GCGCTCGAAAGAGGCCGC ((((((....)))..))) are -16.5 kcal/mol and 47.5 °C.
The corresponding values for GACAGTGGAAACACTATC ((.((((....)))).)) are -15.9 kcal/mol and 29.5 °C.
As to GCCTTTCGAAAGAATGGC (((.(((....))).))), in series [1], the folding enthalpy is -42.6 kcal/mol. Besides, the Tm in series [2] was determined as 53 °C.
The corresponding values for GCAAGACCGAAAGGTTGC (((..(((....)))))) are -22.6 kcal/mol and 48.2 °C.
The corresponding values for AGGCAGAAATGCCT (((((....))))) are -17.6 kcal/mol and 54.7 °C.
The corresponding values for GGACTCCGAAAGGATCC (((.(((....)))))) are -24.5 kcal/mol and 46.9 °C.
On to GACAGGGGAAACCCCATC ((..(((....)))..)), for which the folding enthalpy in series [1] was -13.2 kcal/mol. In series [2], the Tm turned out to be 27.1 °C.
Consider GCAACCGAAAGGTACTGC ((((((....)))..))), for which the folding enthalpy in series [1] was -13.9 kcal/mol. Moreover, the Tm in series [2] was determined as 33.5 °C.
For GCATGGCGAAAGCCTAGC ((..(((....)))..)), the folding enthalpy in series [1] is -17.9 kcal/mol. Also, the Tm in series [2] was found to be 52.1 °C.
Consider GACCCGCGAAAGCGGTC (((.(((....)))))), for which the folding enthalpy in series [1] is -10 kcal/mol. The Tm in series [2] was 52.1 °C.
Regarding GGAGCCGAAAGGCTTTCC ((((((....)))..))), the folding enthalpy in series [1] was -7.92 kcal/mol. Also, the Tm in series [2] came out at 43.8 °C.
Regarding GCCTTGCGAAAGCATAGC ((..(((....)))..)), the folding enthalpy in series [1] is -9.69 kcal/mol. Besides, the Tm in series [2] was determined as 50.8 °C.
The corresponding values for CAATGGAAACATTG (((((....))))) are -26 kcal/mol and 40.6 °C.
As to GTGCCAGGAAACTGACAC (((.(((....))).))), the folding enthalpy in series [1] was -35.5 kcal/mol. Also, the Tm in series [2] turned out to be 47.5 °C.
The corresponding values for GATCATGACTATGATC ((((((....)))))) are -48.6 kcal/mol and 54.2 °C.
The corresponding values for AGCAAGAAATTGCT (((((....))))) are -16 kcal/mol and 39.3 °C.
As for GCGTTGGGAAACCAACAC (.(((((....))))).), the folding enthalpy in series [1] was -14.4 kcal/mol. In addition, the Tm in series [2] amounted to 42.5 °C.
Turning to GCACCTGGAAACAGATGC (((.(((....))).))), the folding enthalpy in series [1] is -28.4 kcal/mol. The Tm in series [2] is 44 °C.
The corresponding values for GGAATCGAAAGATATCC ((((((....))).))) are -13.4 kcal/mol and 29.1 °C.
The corresponding values for GCGTGAGGAAACTCGTGC ((..(((....)))..)) are -28.7 kcal/mol and 38.9 °C.
The corresponding values for CGGTCGGAAACGAGCCCG ((((((....)))..))) are -14 kcal/mol and 37.5 °C.
Take CGGTTCGGAAACGACCCG (((.(((....))).))): the folding enthalpy in series [1] was -33 kcal/mol. Also, the Tm in series [2] turned out to be 50 °C.
In the case of GATCACTAGCGTGATC ((((((....)))))), in series [1], the folding enthalpy is -41.8 kcal/mol. Moreover, the Tm in series [2] was found to be 55.1 °C.
The corresponding values for GCGGTGGGAAACCATCGC (((.(((....))).))) are -40.9 kcal/mol and 61.8 °C.
With GATCGAGATTCGATC ((((((...)))))), in series [1], the folding enthalpy was -41.4 kcal/mol. Moreover, the Tm in series [2] was 50.4 °C.
GCGGTAGGAAACCACCGC (((((.(....).))))): the folding enthalpy in series [1] was -36.8 kcal/mol. The Tm in series [2] turned out to be 57.3 °C.
The corresponding values for CGAGACGGAAACGTTCG (((.(((....)))))) are -26.3 kcal/mol and 40.9 °C.
As for GAGAGCGAAAGCTAGCTC ((((((....)))..))), the folding enthalpy in series [1] is -13.8 kcal/mol. For the same sequence, the Tm in series [2] is 36.6 °C.
For the sequence GTGCACGAAAGTGTTCAC ((((((....)))..))), the folding enthalpy in series [1] was -12.3 kcal/mol. The Tm in series [2] came to 37.4 °C.
For CGGTTCGGAAACGACCG (((.(((....)))))), in series [1], the folding enthalpy was -35.6 kcal/mol. Moreover, in series [2], the Tm was determined as 50.6 °C.
For the sequence GTTACCGAAAGGTGAAC ((((((....))).))), in series [1], the folding enthalpy was -14.8 kcal/mol. Further, in series [2], the Tm was determined as 39.9 °C.
The corresponding values for GCTCTGCGAAAGCCTAGC (((..((....))..))) are -14.7 kcal/mol and 36.6 °C.
As for GATCATAGAATGATC ((((((...)))))), the folding enthalpy in series [1] is -36 kcal/mol. Moreover, the Tm in series [2] came out at 48 °C.
Consider GCCCATGGAAACATGAGC ((.((((....)))).)), for which the folding enthalpy in series [1] is -27.9 kcal/mol. The Tm in series [2] is 43.1 °C.
The corresponding values for GATCCTGGCGAGGATC ((((((....)))))) are -48.3 kcal/mol and 54.6 °C.
Regarding GTAATCTCGAAAGAGTAC (((..(((....)))))), the folding enthalpy in series [1] is -10.9 kcal/mol. In addition, the Tm in series [2] was found to be 26.7 °C.
The corresponding values for GTACCAGGAAACTGGCAC ((.((((....)))).)) are -21.1 kcal/mol and 42.1 °C.
As for GTGGCGCCGAAAGGCCAC (((..(((....)))))), the folding enthalpy in series [1] was -13.8 kcal/mol. The Tm in series [2] was 57.8 °C.
Consider GCCAATGGAAACATCGGC (((.(((....))).))), for which, in series [1], the folding enthalpy was -28.9 kcal/mol. Besides, the Tm in series [2] amounted to 44 °C.
As for GATCGTTCAACGATC ((((((...)))))), the folding enthalpy in series [1] was -42 kcal/mol. Moreover, the Tm in series [2] came to 55.5 °C.
The corresponding values for GAAAGCGCGAAAGCGTTC (((..(((....)))))) are -7.58 kcal/mol and 28.3 °C.
As for GCGACTGCGAAAGCACGC (((..(((....)))))), in series [1], the folding enthalpy was -15.3 kcal/mol. The Tm in series [2] was determined as 48.8 °C.
As for GGCATCGAAAGATTTGCC ((((((....)))..))), the folding enthalpy in series [1] is -29.2 kcal/mol. Further, the Tm in series [2] worked out at 40.7 °C.
The corresponding values for GGTATTGGAAACAACACC (((.(((....))).))) are -31.9 kcal/mol and 32.2 °C.
The corresponding values for GCGTCACGAAAGTGCCGC (((.(((....))).))) are -46.1 kcal/mol and 59.6 °C.
The corresponding values for GATCCCACGGGGATC ((((((...)))))) are -33.5 kcal/mol and 65.6 °C.
On to GCATACCGAAAGGTCTGC (((.(((....))).))), for which, in series [1], the folding enthalpy is -33.5 kcal/mol. The Tm in series [2] was determined as 51.4 °C.
The corresponding values for GCCCGCCGAAAGGCAGGC (((.(((....))).))) are -20.8 kcal/mol and 69 °C.
Consider GATCGTTCAGACGATC ((((((....)))))), for which, in series [1], the folding enthalpy is -38.9 kcal/mol. Moreover, the Tm in series [2] turned out to be 55.6 °C.
As to GATCCAGATTTGGATC ((((((....)))))), the folding enthalpy in series [1] is -30 kcal/mol. The Tm in series [2] came out at 50.4 °C.
GCCTTCGAAAGAACGGGC ((((((....)))..))): the folding enthalpy in series [1] is -23 kcal/mol. In addition, the Tm in series [2] came to 41 °C.
The corresponding values for GCTTGAGGAAACTTGAGC (((..((....))..))) are -16.7 kcal/mol and 33.8 °C.
As to GATGCAGAAATGCATC ((((((....)))))), in series [1], the folding enthalpy was -36.7 kcal/mol. Besides, in series [2], the Tm came to 58.7 °C.
The corresponding values for GGGCTGGCGAAAGCCCCC (((..(((....)))))) are -12.9 kcal/mol and 52.1 °C.
With GATCAACACTTGATC ((((((...)))))), the folding enthalpy in series [1] is -31.6 kcal/mol. Further, the Tm in series [2] was 40.5 °C.
As for GCCCTGCGAAAGCACTGC ((..(((....)))..)), in series [1], the folding enthalpy is -6.98 kcal/mol. In series [2], the Tm was 24.6 °C.
The corresponding values for CGGTAGCGGAAACGCCCG (((..(((....)))))) are -23.4 kcal/mol and 48.7 °C.
The corresponding values for GGTGGACGAAAGTCACC (((.(((....)))))) are -25.5 kcal/mol and 55.3 °C.
The corresponding values for GGGGGTCGAAAGACGCCC (((.(((....))).))) are -21.5 kcal/mol and 68.7 °C.
Turning to GGAACGGGAAACTGTTCC (((((.(....).))))), the folding enthalpy in series [1] was -42.4 kcal/mol. In addition, the Tm in series [2] was found to be 53 °C.
